Test [1] relates to SEM cells. Kind of test: Inhibition of HDAC6/chymotrypsin-like activity of 20S proteasome in human SEM cells assessed as increase in ATF4 protein expression at 0.1 to 10 uM after 18 hrs by Western blot assay. The class given is cell-based. The method, boiled down: (§1)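 Cells treated 18 h at indicated concentrations; lysates analysed by western blot for heat shock (Grp94, HSP70, HSP40, HSP27), UPR (BIP, ATF4, ATF6, pJNK) and autophagy (LC3B, p62) proteins.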

The target in test [2] is Histone deacetylase 3/Nuclear receptor corepressor 2 (HDAC3/NCoR2) (Homo sapiens, UniProt O15379). The class given is ADME, cell-based.
Chain of Histone deacetylase 3/Nuclear receptor corepressor 2 (HDAC3/NCoR2) (O15379 whole entry): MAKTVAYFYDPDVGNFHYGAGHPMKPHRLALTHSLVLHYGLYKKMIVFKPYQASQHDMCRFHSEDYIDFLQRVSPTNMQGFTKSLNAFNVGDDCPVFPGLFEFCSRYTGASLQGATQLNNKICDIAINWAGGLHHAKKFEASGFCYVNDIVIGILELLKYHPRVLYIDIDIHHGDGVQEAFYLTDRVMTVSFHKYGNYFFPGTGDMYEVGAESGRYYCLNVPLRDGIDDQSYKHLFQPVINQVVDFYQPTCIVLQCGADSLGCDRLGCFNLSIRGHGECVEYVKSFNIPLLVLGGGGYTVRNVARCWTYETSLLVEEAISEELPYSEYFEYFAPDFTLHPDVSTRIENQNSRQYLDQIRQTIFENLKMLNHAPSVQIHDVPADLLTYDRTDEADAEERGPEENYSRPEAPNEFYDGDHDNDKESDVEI
Chain of Histone deacetylase 3/Nuclear receptor corepressor 2 (HDAC3/NCoR2) (Q9Y618 whole entry, further chain): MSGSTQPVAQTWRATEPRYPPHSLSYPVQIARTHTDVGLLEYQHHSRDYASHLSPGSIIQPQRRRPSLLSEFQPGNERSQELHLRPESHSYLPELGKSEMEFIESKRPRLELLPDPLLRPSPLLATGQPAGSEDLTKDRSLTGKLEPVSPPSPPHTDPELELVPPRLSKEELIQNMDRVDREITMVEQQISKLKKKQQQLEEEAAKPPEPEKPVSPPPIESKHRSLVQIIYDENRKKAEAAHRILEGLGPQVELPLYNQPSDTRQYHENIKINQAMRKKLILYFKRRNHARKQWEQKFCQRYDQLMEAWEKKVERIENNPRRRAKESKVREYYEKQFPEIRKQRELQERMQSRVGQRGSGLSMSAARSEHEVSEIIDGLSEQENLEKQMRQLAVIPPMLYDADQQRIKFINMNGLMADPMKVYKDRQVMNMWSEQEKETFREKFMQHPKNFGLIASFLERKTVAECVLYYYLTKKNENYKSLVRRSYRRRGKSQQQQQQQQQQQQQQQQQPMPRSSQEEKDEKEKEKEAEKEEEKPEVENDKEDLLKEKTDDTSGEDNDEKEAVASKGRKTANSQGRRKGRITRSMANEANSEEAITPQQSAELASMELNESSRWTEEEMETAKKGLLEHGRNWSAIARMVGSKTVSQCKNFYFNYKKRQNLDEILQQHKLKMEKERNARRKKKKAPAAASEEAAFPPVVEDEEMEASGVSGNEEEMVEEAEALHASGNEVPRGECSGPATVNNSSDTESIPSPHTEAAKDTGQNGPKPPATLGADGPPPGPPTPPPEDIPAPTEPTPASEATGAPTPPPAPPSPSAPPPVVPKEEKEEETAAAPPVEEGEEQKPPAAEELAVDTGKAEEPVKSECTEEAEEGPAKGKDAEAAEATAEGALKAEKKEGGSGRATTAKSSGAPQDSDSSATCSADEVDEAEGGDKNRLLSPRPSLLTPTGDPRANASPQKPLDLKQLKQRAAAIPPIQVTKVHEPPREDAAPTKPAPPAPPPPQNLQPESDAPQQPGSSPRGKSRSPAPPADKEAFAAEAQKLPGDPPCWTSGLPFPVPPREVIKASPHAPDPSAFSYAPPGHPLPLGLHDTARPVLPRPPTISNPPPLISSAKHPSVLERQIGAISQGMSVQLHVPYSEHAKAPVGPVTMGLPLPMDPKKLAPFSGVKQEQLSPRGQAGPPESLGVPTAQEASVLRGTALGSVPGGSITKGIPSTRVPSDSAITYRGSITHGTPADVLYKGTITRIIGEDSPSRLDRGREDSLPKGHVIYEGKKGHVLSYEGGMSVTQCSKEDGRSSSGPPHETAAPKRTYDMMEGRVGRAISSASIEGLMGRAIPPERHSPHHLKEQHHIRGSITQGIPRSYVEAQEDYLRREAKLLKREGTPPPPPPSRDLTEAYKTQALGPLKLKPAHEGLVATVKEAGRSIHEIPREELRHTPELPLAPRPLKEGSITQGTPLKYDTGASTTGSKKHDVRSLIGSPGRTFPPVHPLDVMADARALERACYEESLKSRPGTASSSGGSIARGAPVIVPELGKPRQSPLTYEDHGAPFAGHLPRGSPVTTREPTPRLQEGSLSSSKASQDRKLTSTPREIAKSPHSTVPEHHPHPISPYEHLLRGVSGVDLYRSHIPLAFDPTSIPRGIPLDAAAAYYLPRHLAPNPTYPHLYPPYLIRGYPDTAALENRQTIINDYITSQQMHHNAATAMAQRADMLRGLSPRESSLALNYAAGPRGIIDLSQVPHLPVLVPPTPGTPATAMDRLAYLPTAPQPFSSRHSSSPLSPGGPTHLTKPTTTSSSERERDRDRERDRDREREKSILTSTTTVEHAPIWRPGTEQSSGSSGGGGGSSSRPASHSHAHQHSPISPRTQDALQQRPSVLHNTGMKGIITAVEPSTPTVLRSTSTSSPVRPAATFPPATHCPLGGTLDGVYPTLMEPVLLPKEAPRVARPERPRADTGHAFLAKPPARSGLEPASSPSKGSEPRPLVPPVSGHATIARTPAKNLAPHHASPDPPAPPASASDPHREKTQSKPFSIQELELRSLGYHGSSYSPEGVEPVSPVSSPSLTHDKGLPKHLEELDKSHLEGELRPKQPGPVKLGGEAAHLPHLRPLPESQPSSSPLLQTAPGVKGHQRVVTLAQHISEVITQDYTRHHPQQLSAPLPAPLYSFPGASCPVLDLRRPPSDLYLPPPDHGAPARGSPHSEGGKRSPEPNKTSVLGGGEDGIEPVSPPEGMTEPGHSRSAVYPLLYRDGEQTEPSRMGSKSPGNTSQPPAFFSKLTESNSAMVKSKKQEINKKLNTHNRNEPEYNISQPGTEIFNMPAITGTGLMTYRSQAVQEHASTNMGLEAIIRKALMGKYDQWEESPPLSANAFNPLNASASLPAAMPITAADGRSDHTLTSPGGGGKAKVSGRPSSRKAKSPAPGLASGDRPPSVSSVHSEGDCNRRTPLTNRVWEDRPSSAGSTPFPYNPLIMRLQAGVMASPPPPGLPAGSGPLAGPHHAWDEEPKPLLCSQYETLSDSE
The target of test [3] is Proteasome Macropain subunit (Homo sapiens) (UniProt P49721). The experiment in a line: Inhibition of trypsin-like activity of 20S proteasome in human SEM cells at 4 nM to 25 uM using Z-LRR-aminoluciferin as substrate after 2 hrs by proteasome-Glo assay. The class given is cell-based.
Chain of Proteasome Macropain subunit (Homo sapiens) (P49721 whole entry): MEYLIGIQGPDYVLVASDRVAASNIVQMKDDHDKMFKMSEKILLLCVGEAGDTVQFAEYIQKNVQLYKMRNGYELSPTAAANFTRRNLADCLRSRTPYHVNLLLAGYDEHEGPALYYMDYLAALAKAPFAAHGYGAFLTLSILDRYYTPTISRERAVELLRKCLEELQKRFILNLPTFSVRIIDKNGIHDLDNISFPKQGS
The subject of test [4] is SEM cells. The experiment in a line: Inhibition of HDAC6/chymotrypsin-like activity of 20S proteasome in human SEM cells assessed as increase in LC3B protein expression at 0.1 to 10 uM after 18 hrs by Western blot assay. The class given is cell-based. The method, boiled down: as §1
Background: Immunoblotting shows a protein as a band on a membrane.

For test [5], the target named is T1, Proteasome Macropain subunit MB1 (Homo sapiens, UniProt P28074).
T1 sequence (P28074 whole entry): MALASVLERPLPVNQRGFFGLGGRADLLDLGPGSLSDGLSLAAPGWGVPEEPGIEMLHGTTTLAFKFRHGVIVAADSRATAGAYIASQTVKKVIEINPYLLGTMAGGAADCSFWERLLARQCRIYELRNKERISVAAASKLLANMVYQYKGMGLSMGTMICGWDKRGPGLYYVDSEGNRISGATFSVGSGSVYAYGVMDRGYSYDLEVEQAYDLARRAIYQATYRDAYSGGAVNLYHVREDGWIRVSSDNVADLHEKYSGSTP
Kind of test: Inhibition of chymotrypsin-like activity of 20S proteasome in imatinib-resistant human SUP-B15 cells using Suc-LLVY aminoluciferin as substrate after 2 hrs by proteasome-Glo assay. The class given is cell-based.

Test [6] concerns SEM cells. Kind of test: Inhibition of HDAC6/chymotrypsin-like activity of 20S proteasome in human SEM cells assessed as increase in p62 protein expression at 0.1 to 10 uM after 18 hrs by Western blot assay. The class given is cell-based. The method, boiled down:
as §1

Test [7] concerns the target T1, Proteasome Macropain subunit MB1. The experiment in a line: Inhibition of chymotrypsin-like activity of 20S proteasome in human SEM cells using Suc-LLVY aminoluciferin as substrate after 2 hrs by proteasome-Glo assay. The class given is cell-based.
Test [8] has the same target. Kind of test: Inhibition of chymotrypsin-like activity of 20S proteasome in human HL60 cells using Suc-LLVY aminoluciferin as substrate after 2 hrs by proteasome-Glo assay. The class given is cell-based.
Test [9] relates to SEM cells. The experiment in a line: Cell cycle arrest in human SEM cells assessed as accumulation at S phase after 48 hrs by propidium iodide staining-based FACS analysis. The class given is functional. For orientation: Flow cytometry measures light scatter and fluorescence of single cells or particles in a stream.
The subject of test [10] is SEM cells. The experiment in a line: Inhibition of HDAC6/chymotrypsin-like activity of 20S proteasome in human SEM cells assessed as increase in HSP40 protein expression at 0.1 to 10 uM after 18 hrs by Western blot assay. The class given is cell-based. The gist of the method:
as §1

Test [11] deals with SEM cells. The experiment in a line: Inhibition of HDAC6/chymotrypsin-like activity of 20S proteasome in human SEM cells assessed as increase in HSP70 protein expression at 0.1 to 10 uM after 18 hrs by Western blot assay. The class given is cell-based. The method, boiled down: as §1
Test [12] has as its target T2, Proteasome component C5 (Homo sapiens) (UniProt P20618).
T2 sequence (whole entry): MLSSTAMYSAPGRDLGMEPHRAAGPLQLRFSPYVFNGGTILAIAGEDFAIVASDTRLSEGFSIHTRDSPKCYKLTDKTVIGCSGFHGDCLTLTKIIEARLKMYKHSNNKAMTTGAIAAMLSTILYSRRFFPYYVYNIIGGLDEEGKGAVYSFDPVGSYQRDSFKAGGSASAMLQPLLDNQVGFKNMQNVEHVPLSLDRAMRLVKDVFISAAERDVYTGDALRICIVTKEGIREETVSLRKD
The experiment in a line: Inhibition of caspase-like activity of 20S proteasome in human HL60 cells at 4 nM to 25 uM using Z-nLPnLD-aminoluciferin as substrate after 2 hrs by proteasome-Glo assay. The class given is cell-based.

In test [13] the test system is PBMC. The experiment in a line: cells. Particulars: Homo sapiens, 72 h. The class given is ADME, cell-based.
The test system of test [14] is SEM cells. The experiment in a line: Induction of apoptosis in human SEM cells at IC50 to 2 times IC50 after 48 hrs by annexin V/propidium iodide staining-based FACS analysis relative to control. The class given is functional. The method, boiled down: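 After 48 h treatment at IC50 or 2x IC50, cells double-stained with annexin V and PI and analysed by FACS. Cells scored as living, early apoptotic (annexin V+), late apoptotic (both+) or necrotic (PI+).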

Test [15] concerns SEM cells. The experiment in a line: Inhibition of HDAC6/chymotrypsin-like activity of 20S proteasome in human SEM cells assessed as increase in cleaved PARP expression at 0.1 to 10 uM after 24 hrs by immunoblot assay. The class given is cell-based. The gist of the method:
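Cells exposed for 24 h at indicated concentrations; lysates immunoblotted for acetyl-α-tubulin, acetyl-histone H3, PARP, with GAPDH as loading control.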

For test [16], the system named is SEM cells. Kind of test: Reduction of colony forming capacity of human SEM cells at IC50 to 2 times IC50 after 48 hrs. The class given is functional, cell-based. The gist of the method:
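SEM cells pretreated in liquid medium (methods: 24 h; legend: 48 h), then plated in semisolid methylcellulose-based medium containing compound or control; colonies counted after 14 days.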

Test [17] has as its system SEM cells. Kind of test: Cell cycle arrest in human SEM cells assessed as reduction in cell levels at G2/M phase at IC50 to 2 times IC50 after 48 hrs by propidium iodide staining-based FACS analysis. The class given is functional.
The nature of test [18]: Cytotoxicity against human BCP-ALL cells derived from patient 3 after 72 hrs by CellTiter-Glo luminescent cell viability assay. The class given is functional, cell-based. (In general: In ATP-based viability assays light output follows the ATP content of the culture.)
Test [19] relates to SEM cells. The experiment in a line: Induction of early differentiation of human SEM cells assessed as increase in CD11b expression at IC50 to 2 times IC50 after 72 hrs by FACS analysis. The class given is functional, cell-based. The gist of the method:
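Surface CD11b and CD14 measured by FACS using fluorochrome-coupled monoclonal antibodies with matched isotype controls, after treatment in liquid medium.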

For test [20], the system named is SEM cells. The experiment in a line: Induction of apoptosis in human SEM cells assessed as increase in caspase 3/7 activity at IC50 after 48 hrs by glo assay relative to control. The class given is functional. The gist of the method: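 Cells treated at IC50 or 2x IC50 for 48 h; caspase-3/7 activity read by luminescence after cleavage of a DEVD-containing luminogenic substrate.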

The nature of test [21]: Cytotoxicity against human BCP-ALL cells derived from patient 1 after 72 hrs by CellTiter-Glo luminescent cell viability assay. The class given is functional, cell-based.

SMILES strings stand for the structures. Active and inactive are the calls of the source. No cut-off for these calls is given here. Some results are limits rather than exact numbers.

For orientation: IC50 means the concentration that inhibits the measured activity by half.

Take `C[C@H](NC(=O)[C@H](CC(=O)NCC(C)(C)C)NC(=O)c1ccc(C(=O)NO)cc1)C(=O)NCc1ccccc1`: the inhibition result in [1], in test [4], in [6], in test [10], in test [11] and in test [15] was “Active” throughout. The IC50 was 15000 nM in test [2]; 820 nM in test [5]; 394 nM in test [7]; 260 nM in [8]; more than 25000 nM in test [13]; 5230 nM in test [18]. The compound further yielded an IC50 in test [21] of 2060 nM. For the same compound, the inhibition result in test [3] and in test [12] was “inactive” in each case. The Activity result in test [9] was “Dose-dependent effect”. The “fold change (FC)” value turned out to be 5 in [14] and 6 in test [20]. The outcome in test [16], in [17] and in test [19] was Active.
